# In ChEMBL document CHEMBL1123260 (J Med Chem, 1986):
# Values joined by “and” are separate entries in the source; they are usually repeats but may differ in a detail not shown here. Identical values can stand only once.
# Assays:
# Canis familiaris [1] = assay: Percent change in myocardial contractility (LV dp/dt) before beta-blockade in anesthetized dogs at 0.03 mg/kg; format: functional, Canis lupus familiaris, Myocardium
# Outline: (§1)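 Anesthetized dogs: 30 min control recording before dosing. Drug dissolved in 0.9% saline or dilute HCl or NaOH (0.1 or 1.0 N), then made to volume with saline. Given iv (0.1 mL/kg over 1 min), cumulative doses at half-log intervals, 10–30 min between doses to reach steady state. One compound per animal. Inotropy taken as change in LV dP/dtmax from preceding baseline. Values are mean ± SEM or the mean of two experiments.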
# Canis familiaris [2] = assay: (§2) Percent change in mean arterial blood pressure (MABP) before beta-blockade in anesthetized dogs at 0.03 mg/kg; format: functional, Canis lupus familiaris; outline: as §1
# Canis familiaris [3] = assay: (§3) Percent change in heart rate (HR) before beta-blockade in anesthetized dogs at 0.03 mg/kg; format: functional, Canis lupus familiaris; outline: as §1
# Canis familiaris [4] = assay: as §3; format: functional, Canis lupus familiaris; outline: as §1; remark: listed apart in the source
# Canis familiaris [5] = assay: as §2; format: functional, Canis lupus familiaris; outline: as §1; remark: listed apart in the source
# Canis familiaris [6] = assay: Positive inotropic effects in anesthetized dogs; format: functional; conditions: Canis lupus familiaris; outline: as §1
# Canis familiaris [7] = assay: Effective dose in anesthetized dogs; format: functional; conditions: Canis lupus familiaris; outline: as §1
# Canis familiaris [8] = assay: Cardiovascular effects in anesthetized dogs; format: functional; conditions: Canis lupus familiaris; outline: as §1
# Phosphodiesterase 3 = Phosphodiesterase 3 (Homo sapiens, UniProt Q14432+Q13370); assay: Inhibition of cardiac PDE 3 (phosphodiesterase III); format: protein assay, Canis lupus familiaris
# Canis familiaris [9] = assay: (§4) Percent change in total peripheral resistance (TPR) before beta-blockade in anesthetized dogs at 0.03 mg/kg; format: functional, Canis lupus familiaris; outline: as §1
# Canis familiaris [10] = assay: (§5) Percent change in mean arterial blood pressure (MABP) before beta-blockade in anesthetized dogs at 0.01 mg/kg; format: functional, Canis lupus familiaris; outline: as §1
# Canis familiaris [11] = assay: (§6) Percent change in myocardial contractility (LV dp/dt) before beta-blockade in anesthetized dogs at 0.01 mg/kg; format: functional, Canis lupus familiaris, Myocardium; outline: as §1
# Canis familiaris [12] = assay: Percent change in forelimb vascular resistance (FVR)in anesthetized dogs after beta-blockade at 0.01 mg/kg; format: functional, Canis lupus familiaris
# Outline: (§7)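 Anesthetized dogs given β-adrenoceptor blockade (nadolol, 1 mg/kg iv) before the test agent. Drug dissolved in saline or dilute HCl/NaOH and given iv as cumulative 1-min doses, 10–30 min apart. Forelimb vascular resistance recorded as percent change from control. Values are mean ± SEM (n = 4-5) or the mean of two determinations, with significance set at p < 0.05.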
# Canis familiaris [13] = assay: (§8) Percent change in forelimb vascular resistance (FVR) after beta-blockade in anesthetized dogs 0.03 mg/kg; format: functional, Canis lupus familiaris; outline: as §7
# Canis familiaris [14] = assay: Percent change in forelimb vascular resistance (FVR) after beta-blockade in anesthetized dogs 0.01 mg/kg; format: functional, Canis lupus familiaris; outline: as §7
# Canis familiaris [15] = assay: (§9) Percent change in mean arterial blood pressure (MABP) before beta-blockade in anesthetized dogs at 0.11 mg/kg; format: functional, Canis lupus familiaris; outline: as §1
# Canis familiaris [16] = assay: (§10) Percent change in heart rate (HR) before beta-blockade in anesthetized dogs at 0.11 mg/kg; format: functional, Canis lupus familiaris; outline: as §1
# Canis familiaris [17] = assay: as §4; format: functional, Canis lupus familiaris; outline: as §1; remark: listed apart in the source
# Canis familiaris [18] = assay: as §6; format: functional, Canis lupus familiaris, Myocardium; outline: as §1; remark: listed apart in the source
# Canis familiaris [19] = assay: as §9; format: functional, Canis lupus familiaris; outline: as §1; remark: listed apart in the source
# Canis familiaris [20] = assay: Percent change in total peripheral resistance (TPR) before beta-blockade in anesthetized dogs at 0.11 mg/kg; format: functional, Canis lupus familiaris; outline: as §1
# Canis familiaris [21] = assay: (§11) Percent change in forelimb vascular resistance (FVR) after beta-blockade in anesthetized dogs 0.11 mg/kg; format: functional, Canis lupus familiaris; outline: as §7
# Canis familiaris [22] = assay: as §8; format: functional, Canis lupus familiaris; outline: as §7; remark: listed apart in the source
# Canis familiaris [23] = assay: (§12) Percent change in heart rate (HR) before beta-blockade in anesthetized dogs at 0.01 mg/kg; format: functional, Canis lupus familiaris; outline: as §1
# Canis familiaris [24] = assay: as §11; format: functional, Canis lupus familiaris; outline: as §7; remark: listed apart in the source
# Canis familiaris [25] = assay: as §12; format: functional, Canis lupus familiaris; outline: as §1; remark: listed apart in the source
# Canis familiaris [26] = assay: (§13) Percent change in total peripheral resistance (TPR) before beta-blockade in anesthetized dogs at 0.01 mg/kg; format: functional, Canis lupus familiaris; outline: as §1
# Canis familiaris [27] = assay: Percent change in myocardial contractility (LV dp/dt) before beta-blockade in anesthetized dogs at 0.11 mg/kg; format: functional, Canis lupus familiaris, Myocardium; outline: as §1
# Canis familiaris [28] = assay: Percent change in total peripheral resistance (TPR) before beta-blockade in anaesthetized dogs at 0.11 mg/kg; format: functional, Canis lupus familiaris; outline: as §1
# Canis familiaris [29] = assay: as §5; format: functional, Canis lupus familiaris; outline: as §1; remark: listed apart in the source
# Canis familiaris [30] = assay: as §13; format: functional, Canis lupus familiaris; outline: as §1; remark: listed apart in the source
# Canis familiaris [31] = assay: as §10; format: functional, Canis lupus familiaris; outline: as §1; remark: listed apart in the source
smiles,measurement,setting,value
CC1CC(O)=NN=C1c1ccc(-n2ccnc2)cc1 (stereo not drawn) [CI-930],Change in LV dp/dt,Canis familiaris [1],76% and 47%
same,Change in MABP,Canis familiaris [2],-7.5%
same,Change in heart rate,Canis familiaris [3],11%
same,Change in heart rate,Canis familiaris [4],7%
same,Change in MABP,Canis familiaris [5],-5%
same,ED50,Canis familiaris [6],0.013 mg/kg
CN1N=C2c3ccc(-n4ccnc4)cc3CC2CC1=O (stereo not drawn),ED50,Canis familiaris [7],1 mg/kg
CCC(=O)Nc1ccc2c(c1)CC1CC(=O)NN=C21 (stereo not drawn),ED50,Canis familiaris [8],0.0104 mg/kg
Oc1cc2c(nn1)-c1ccc(-n3ccnc3)cc1C2,IC50,Phosphodiesterase 3,1.6 µM
O=C1CC2Cc3cc(-n4ccnc4)ccc3C2=NN1 (stereo not drawn),Change in TPR,Canis familiaris [9],-22.5%
same,Change in MABP,Canis familiaris [10],0%
same,Change in LV dp/dt,Canis familiaris [11],11%
same,Change in FVR,Canis familiaris [12],-1.5%
same,Change in FVR,Canis familiaris [13],-1.5%
same,Change in FVR,Canis familiaris [14],-7.5%
same,Change in MABP,Canis familiaris [15],-18%
same,Change in heart rate,Canis familiaris [16],12%
same,Change in TPR,Canis familiaris [17],-23%
same,Change in LV dp/dt,Canis familiaris [18],18%
same,Change in MABP,Canis familiaris [19],-18%
same,Change in TPR,Canis familiaris [20],-39%
same,Change in MABP,Canis familiaris [2],-7%
same,Change in FVR,Canis familiaris [21],-34.5%
same,Change in heart rate,Canis familiaris [3],4%
same,Change in FVR,Canis familiaris [22],-22.5%
same,Change in heart rate,Canis familiaris [23],0%
same,Change in heart rate,Canis familiaris [4],2%
same,Change in FVR,Canis familiaris [24],-31%
same,Change in heart rate,Canis familiaris [25],3%
same,Change in MABP,Canis familiaris [5],-3%
same,Change in TPR,Canis familiaris [26],-12%
same,Change in LV dp/dt,Canis familiaris [27],106% and 57%
same,Change in TPR,Canis familiaris [28],-33.5%
same,Change in MABP,Canis familiaris [29],-2%
same,Change in TPR,Canis familiaris [30],-8.5%
same,ED50,Canis familiaris [6],0.023 mg/kg
same,IC50,Phosphodiesterase 3,1.8 µM
same,Change in heart rate,Canis familiaris [31],5%
